≈ marks a conversion by molar mass, not a printed value.
Columns and labels:
[1] = test system: Trypanosoma cruzi; assay: Antitrypanosomal activity against intracellular Trypanosoma cruzi infected in human U2OS cells assessed as parasite growth inhibition incubated for 72 hrs by confocal microscopy; format: functional, organism-based; conditions: Trypanosoma cruzi, U2OS, 72 h
[2] = Selectivity index, ratio of IC50 for human U2OS cells to IC50 for intracellular Trypanosoma cruzi infected in human U2OS cells; format: toxicity, cell-based
How it was run: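 Host U2OS cell counts and intracellular parasite infection ratio were read from the same 72 h DRAQ5-stained confocal imaging assay. CC50 and EC50 came from 4-parameter logistic fits, and the selectivity index is their ratio.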

[3] = Plasma protein binding in mouse at 2 uM incubated for 6 hrs by LC/MS/MS analysis; format: ADME
[4] = Intrinsic clearance in mouse liver microsomes at 1 uM incubated for 15 to 30 mins by LC/MS/MS analysis; format: ADME, Microsome; conditions: time 15-30 min
[5] = Intrinsic clearance in human liver microsomes at 1 uM incubated for 15 to 30 mins by LC/MS/MS analysis; format: ADME, Microsome; conditions: time 15-30 min
[6] = Kinetic solubility of compound in aqueous buffer at pH 6.8 incubated for 16 to 24 hrs by HPLC analysis; format: physicochemical; conditions: time 16-24 hrs, read-out: Kinetic_solubility
[7] = Permeability of compound incubated for 3 hrs by PAMPA assay; format: ADME; conditions: read-out: permeability
[8] = Oral bioavailability in Balb/C mouse plasma at 50 mg/kg by LC/MS/MS analysis; format: ADME, organism-based; conditions: in vivo
[9] = Toxicity in Balb/C mouse assessed as drug tolerability at 50 mg/kg, po by LC/MS/MS analysis; format: organism-based; conditions: in vivo
[10] = Toxicity in Balb/C mouse assessed as drug tolerability at 50 mg/kg, po bid measured after 5 days by LC/MS/MS analysis; format: organism-based; conditions: in vivo, 120 h, time 5 day
How it was run: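 Healthy female mice, one per group, were dosed orally twice daily for 5 days at 10, 50 or 100 mg/kg, with vehicle controls (0.5% HPMC/0.5% benzyl alcohol/0.4% Tween 80 in water). Readouts were mortality, clinical signs, body weight, food consumption and gross pathology.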

[11] = Cmax in Balb/C mouse at 50 mg/kg, po or 0.1 mg/kg, iv by LC/MS/MS analysis; format: ADME, organism-based; parameters: dose 50 mg/kg, route po; conditions: in vivo
How it was run: (§1)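 Female Balb/c mice dosed i.v. 0.1 mg/kg as part of a five-compound cassette, and p.o. 50 mg/kg, without ABT. PK parameters came from concentration–time profiles. Brain-to-plasma ratio was taken at 1 h.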

[12] = AUC (0 to last) in Balb/C mouse at 50 mg/kg, po or 0.1 mg/kg, iv by LC/MS/MS analysis; format: ADME, organism-based; parameters: dose 50 mg/kg, route po; conditions: in vivo; how it was run: as §1
[13] = Volume of distribution at steady state in Balb/C mouse plasma at 50 mg/kg, po or 0.1 mg/kg, iv by LC/MS/MS analysis; format: ADME, organism-based; conditions: in vivo; how it was run: as §1
[14] = Half life in Balb/C mouse at 50 mg/kg, po by LC/MS/MS analysis; format: ADME, organism-based; conditions: in vivo
How it was run: (§2)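 Female Balb/c mice received a single i.v. dose of 1 mg/kg and a single oral dose of 50 mg/kg. PK parameters came from blood concentration–time profiles. Brain-to-plasma ratio was taken at 0.5 h.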

[15] = Ratio of drug level in Balb/C mouse brain to plasma at 50 mg/kg, po or 0.1 mg/kg, iv measured after 1 hr by LC/MS/MS analysis; format: ADME, organism-based; how it was run: as §1
[16] = Cmax in Balb/C mouse at 12.5 mg/kg, po or 2 mg/kg, iv in presence of ABT by LC/MS/MS analysis; format: ADME, organism-based; parameters: dose 12.5 mg/kg, route po; conditions: in vivo
How it was run: (§3)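 Female Balb/c mice (n = 3 per route) dosed i.v. 2 mg/kg and p.o. 12.5 mg/kg. 1-Aminobenzotriazole, a CYP450 inhibitor, was given p.o. at 50 mg/kg 2 h before each dose. Parameters were derived from blood concentration–time profiles.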

[17] = AUC (0 to last) in Balb/C mouse at 12.5 mg/kg, po or 2 mg/kg, iv in presence of ABT by LC/MS/MS analysis; format: ADME, organism-based; parameters: dose 12.5 mg/kg, route po; conditions: in vivo; how it was run: as §3
[18] = Volume of distribution at steady state in Balb/C mouse plasma at 12.5 mg/kg, po or 2 mg/kg, iv in presence of ABT by LC/MS/MS analysis; format: ADME, organism-based; conditions: in vivo; how it was run: as §3
[19] = Half life in Balb/C mouse plasma at 2 mg/kg, iv in presence of ABT by LC/MS/MS analysis; format: ADME, organism-based; how it was run: as §3
[20] = Half life in Balb/C mouse plasma at 12.5 mg/kg, po in presence of ABT by LC/MS/MS analysis; format: ADME, organism-based; how it was run: as §3
[21] = Oral bioavailability in Balb/C mouse at 12.5 mg/kg in presence of ABT by LC/MS/MS analysis; format: ADME, organism-based; conditions: in vivo; how it was run: as §3
[22] = Toxicity in Balb/C mouse assessed as drug tolerability at 12.5 mg/kg, po by LC/MS/MS analysis; format: organism-based; conditions: in vivo
[23] = test system: Trypanosoma cruzi; assay: Antitrypanosomal activity against acute-stage Trypanosoma cruzi CL Brener infected in BALB/c mouse assessed as reduction in parasite burden at 50 mg/kg, po bid administered for 5 days by bioluminescence imaging based analysis relative to control; format: functional; parameters: scale not given: the % may be the effect or the level left; conditions: time 5 day
[24] = Toxicity in BALB/c mouse infected with acute Trypanosoma cruzi CL Brener assessed as adverse effects at 50 mg/kg, po bid; format: organism-based; conditions: in vivo
[25] = Cmax in Balb/C mouse at 50 mg/kg, po or 1 mg/kg, iv by LC/MS/MS analysis; format: ADME, organism-based; parameters: dose 50 mg/kg, route po; conditions: in vivo; how it was run: as §2
[26] = AUC (0 to last) in Balb/C mouse at 50 mg/kg, po or 1 mg/kg, iv by LC/MS/MS analysis; format: ADME, organism-based; parameters: dose 50 mg/kg, route po; conditions: in vivo; how it was run: as §2
[27] = Volume of distribution at steady state in Balb/C mouse plasma at 50 mg/kg, po or 1 mg/kg, iv by LC/MS/MS analysis; format: ADME, organism-based; conditions: in vivo; how it was run: as §2
[28] = Half life in Balb/C mouse at 1 mg/kg, iv by LC/MS/MS analysis; format: ADME, organism-based; conditions: in vivo; how it was run: as §2
[29] = Ratio of drug level in Balb/C mouse brain to plasma at 50 mg/kg, po or 1 mg/kg, iv measured after 0.5 hrs by LC/MS/MS analysis; format: ADME, organism-based; how it was run: as §2
[30] = Toxicity in Balb/C mouse assessed as adverse reactions at 50 mg/kg, po by LC/MS/MS analysis; format: organism-based; conditions: in vivo

c1ccc(-c2nc(N3CCC(c4ccccn4)C3)c3ccccc3n2)nc1 (racemic)
IC50 [1]: 790 nM | Selectivity Index [2]: 9.1 | PPB [3]: 99.9% | intrinsic clearance (CLint) [4]: 258 µL/min/mg | CLint [5]: 73 µL/min/mg | solubility kinetic [6]: 83 µg/mL (≈ 235 µM) | Papp at 3 h [7]: 31.9 ×10⁻⁶ cm/s | F [8]: 50% | Activity [9]: Non-Toxic | Activity [10]: Non-Toxic | Cmax [11]: 3360 ng/mL | AUC(0-t) [12]: 9610 ng·h/mL | Vdss [13]: 0.77 L/kg | half-life [14]: 7.2 h | BPR [15]: 1.66 | Cmax [16]: 4243 ng/mL | AUC(0-t) [17]: 26900 ng·h/mL | Vdss [18]: 0.94 L/kg | half-life [19]: 1 h | half-life [20]: 3.3 h | F [21]: 67% | Activity [22]: Toxic | Activity [23]: 89.9% | Activity [24]: Non-Toxic

CC(C)(Nc1nc(-c2ccccn2)nc2ccccc12)c1ccccn1
IC50 [1]: 1000 nM | selectivity ratio ([2]; U2OS cells, read-out: Selectivity Index): 25 | PPB [3]: 94.2% | solubility kinetic [6]: 83 µg/mL (≈ 243 µM) | Papp at 3 h [7]: 25.8 ×10⁻⁶ cm/s | Cmax [25]: 6240 ng/mL | AUC(0-t) [26]: 59900 ng·h/mL | F [8]: > 100% | Vdss [27]: 0.909 L/kg | half-life [28]: 1.13 h | BPR [29]: 1.6 | Activity [9]: Non-Toxic | Activity [10]: Toxic | Activity [30]: Non-Toxic

From ChEMBL document CHEMBL5316304, “Collaborative Virtual Screening Identifies a 2-Aryl-4-aminoquinazoline Series with Efficacy in an In Vivo Model of Trypanosoma cruzi Infection” (J Med Chem, 2023)
